Screening data: PubChem BioAssay, several laboratories
Hits are enriched below; roughly 1.5% of the tested compounds scored in any of these assays.
A1 inh: inhibitors of the anti-apoptotic protein A1, read as caspase activation; caspase activation, % (no concentration beside the values); MEF A1-2A-BIM cells, Caspase-Glo 3/7 luminescence, 3 h; percent of clofoctol response, vehicle zero; 330,000 compounds, 0.066% hits;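 active means over half of replicate activation scores above 10%, or exactly half above 10 with the replicate mean above 10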
CSN deneddyl inh: inhibitors of human CSN-mediated cullin deneddylation | Q92905 | 360,000 compounds, 0.38% hits | Purified CSN, SCF-Nedd8-OG deneddylation, fluorescence polarization | AID 651999 | inhibition, % at 12.5 µM;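 active means pattern-corrected inhibition above about 35%, with an unprinted fluorescence ratio check between 0.5 and 1.5, limit read from the data, passing the limit was not always enough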;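 further: 0% = enzyme with substrate and 100% = substrate without enzyme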
Target sequence (Q92905 whole entry, looked up, one chain of several): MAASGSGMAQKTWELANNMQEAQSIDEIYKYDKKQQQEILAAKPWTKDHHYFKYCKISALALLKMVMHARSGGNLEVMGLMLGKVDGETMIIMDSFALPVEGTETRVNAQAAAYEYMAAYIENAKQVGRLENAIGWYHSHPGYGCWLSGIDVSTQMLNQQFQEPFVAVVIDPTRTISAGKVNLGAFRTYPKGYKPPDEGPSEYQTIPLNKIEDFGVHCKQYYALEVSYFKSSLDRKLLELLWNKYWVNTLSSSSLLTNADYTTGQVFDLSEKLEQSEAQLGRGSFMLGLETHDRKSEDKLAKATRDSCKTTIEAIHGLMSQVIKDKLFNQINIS
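Assay system: purified human Csn5 enzyme expressed in HEK293T cells; Input: 0.24 nM Csn5 enzyme, final concentration; Reagent: 10 nM SCFSkp2-Nedd8OG; Compound dosing: 12.5 µM single point; Times: reaction 90 min, room temperature; Technique: fluorescence polarization readout.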
ZTA counter: counter-screen for EBNA-1 inhibitors: inhibitors of Epstein-Barr virus ZTA | P03206 | inhibition, % at 11 µM | ZTA-DNA binding, fluorescence polarization | AID 2234 | 320,000 compounds, 0.15% hits; in the data active means inhibition above about 33%
Target sequence (P03206 whole entry, looked up): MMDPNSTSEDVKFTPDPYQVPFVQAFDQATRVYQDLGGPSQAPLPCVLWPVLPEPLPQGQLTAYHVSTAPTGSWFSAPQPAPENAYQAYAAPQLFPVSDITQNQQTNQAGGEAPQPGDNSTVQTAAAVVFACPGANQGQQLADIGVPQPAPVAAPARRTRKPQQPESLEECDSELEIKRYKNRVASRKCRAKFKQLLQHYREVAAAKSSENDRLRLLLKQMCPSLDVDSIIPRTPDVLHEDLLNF
EBNA-1 inh: blocks EBNA-1 binding to DNA | inhibition, % at 14.8 µM | AID 1950 | EBNA-1 DNA binding, fluorescence polarization | 300,000 compounds, 0.34% hits; in the data active means inhibition above about 28%
HNF4A DNA FP: change in binding of human HNF4 alpha to DNA; P41235; HNF4a-FITC DNA binding, fluorescence polarization, 1 h; activity change, % at 10 µM; 360,000 compounds, 0.3% hits; AID 1224865; in the data active means activity change above about 30%, passing the limit was not always enough
LANA-H2A inh: blocks KSHV LANA binding to histone H2A/H2B; cell-free LANA-H2A/H2B peptide, fluorescence polarization; 320,000 compounds, 0.6% hits; Q9QR71; inhibition, % (test concentration not listed); AID 2629; in the data active means inhibition mostly above about 10%, no sharp cut-off; inactive means mostly below about 6.7%
* marks the source's active call; other numbers are inactive results; ? = inconclusive; / = no result shown; + = active, no number; ! = not active in a repeat.

SMILES	A1 inh	CSN deneddyl inh	ZTA counter	EBNA-1 inh	HNF4A DNA FP	LANA-H2A inh
CCOC(=O)CCC(=O)Nc1ccc([N+](=O)[O-])cc1C	0.6	-7.7	-6.1	-3.8	29.9*	-1.7
Cc1c(NC(=S)N/N=C/c2ccc(N(C)C)cc2)c(=O)n(-c2ccccc2)n1C	?	0.0	4.9	-8.7	-2.7	1.3
CCCCC(C(=O)OCC)C(N)Cc1ccc(F)cc1 (stereo not drawn)	-0.6	1.2	-9.7	-10.2	4.4	20.5*
CC(Sc1ccc(S(=O)(=O)N2CCOCC2)cn1)C(=O)Nc1ccc(Cl)cc1Cl (stereo not drawn)	0.2	0.5	-3.3	/	5.2	23.7*
COc1ccc(Oc2c(OC)cc(NCc3ccc(CN)cc3)c3ncccc23)cc1	/	41.6*	/	/	-40.2	/
O=C(O)CCCN1C(=O)/C(=C\c2ccc(-c3nc4ccccc4s3)o2)SC1=S	0.0	116.8	-9.1	-6.3	25.6	6.2
CC(Sc1nnc(C2CC2)n1C1CC1)C(=O)Nc1cccc(S(=O)(=O)N2CCOCC2)c1 (stereo not drawn)	-0.7	-7.5	-23.0	/	-1.2	18.4*
Cc1ccc(O)c(N=Cc2cc(Cc3ccccc3)cc([N+](=O)[O-])c2O)c1	/	21.2	/	/	-1.1	/
CCCCC(CC)CN=C(N)NC(N)=NCCCCCCN=C(N)NC(N)=NCC(CC)CCCC (stereo not drawn)	-0.4	126.9*	-6.8	-0.6	97.6*	-7.9
Clc1ccccc1Cn1c(/C=C/c2ccco2)nc2ccccc21	0.4	35.9*	-11.3	6.9	18.3	5.4
Cc1ccc(S(=O)(=O)CCC(=O)OC(C)C(=O)N2CCc3ccccc32)cc1 (stereo not drawn)	0.5	40.1*	2.3	0.5	4.3	-6.2
O=C(O)CCCN1C(=O)C(=O)/C(=C(/O)c2ccccc2)C1/C=C/c1ccccc1 (stereo not drawn)	1.4	-5.0	16.5	-1.2	2.2	-0.8
Cc1cccc(NC(=O)CSCC(=O)NNC(=O)c2ccoc2C)c1	-0.9	-1.2	5.8	-4.8	-2.3	-3.9
COc1cccc(N2CCN(c3ccc4nnc(CCC(=O)Nc5ccc(C)cn5)n4n3)CC2)c1	0.3	1.5	11.0	11.2	4.8	5.6
COc1cc(/C=C2\SC(=S)N(N3CCOCC3)C2=O)ccc1O	-0.4	7.9	2.1	-0.8	-9.5	-1.0
CCOc1cc(-c2cc(-c3ccc(N)cc3)nc(N)c2C#N)ccc1O	-2.8	-0.1	0.1	6.8	7.0	2.6
Cc1cccc(C(=O)NCC(c2ccc(F)cc2)N2CCOCC2)c1 (stereo not drawn)	-0.3	-1.0	-24.5	-6.5	1.2	-1.8
COc1ccc(NCc2nnc(-c3ccccc3)o2)cc1	-1.3	-0.4	-12.1	3.5	0.5	-9.2
COc1ccc(CNc2cccnc2Cl)cc1	/	-3.6	/	/	-0.3	/
CN1/C(=C\C=N\NC(=O)c2ccc(O)cc2)C(C)(C)c2ccccc21	-0.1	32.6	-3.9	5.1	38.4*	4.4
Cc1ccccc1Cn1cccc1/C=C1/C(=N)N2C=CSC2=NC1=O	0.3	41.0*	-9.8	-4.1	5.0	2.9
Cc1ccc2nc(-c3ccccc3)nn2c1	/	2.8	/	/	2.5	/
CCOc1ccc(NC(=S)NC(=O)/C=C/c2ccc(C)cc2)c([N+](=O)[O-])c1	17.4*	-1.4	1.6	-1.9	-0.4	-2.6
O=C(c1ccccc1)c1ccc(O)cc1O	-2.4	-77.7	3.8	11.0	-104.7	44.6*
C#C[C@]1(O)CCC2C3CCC4=Cc5oncc5CC4(C)C3CCC21C (stereo partly drawn)	-0.2	-3.8	-4.2	-1.4	-2.3	13.1*
SMILES	A1 inh	CSN deneddyl inh	ZTA counter	EBNA-1 inh	HNF4A DNA FP	LANA-H2A inh
O=C(N/N=C/c1sc(N2CCOCC2)nc1-c1ccccc1)c1ccccc1Cl	-0.2	0.9	0.7	2.0	5.5	-1.3
CCc1ccccc1NC(=O)CN1CCN(CC(=O)Nc2ccc3c(c2)OC2(CCCCC2)O3)CC1	/	45.9*	/	/	-0.5	/
COc1cc(S(=O)(=O)Nc2ccccc2C(=O)N2CCCCC2)ccc1NC(C)=O	-0.2	2.0	10.3	/	-1.1	1.5
N=c1n(CC(=O)c2ccc([N+](=O)[O-])cc2)c2ccccc2n1Cc1ccccc1Cl	0.1	-4.8	2.7	3.8	5.9	-2.8
CC(/C=C1\SC(=S)N(NC(=O)c2ccncc2)C1=O)=C\c1ccccc1	0.1	1.8	11.3	0.5	1.3	-8.9
Cc1ccc2c(CN3CCN(c4ccccc4)CC3)cc(=O)oc2c1	/	1.1	/	/	3.3	/
CN1CCN(c2ccc(CNC(=O)c3ccc4c(c3)OCCO4)cc2)CC1	-0.7	35.6*	0.1	8.6	0.0	-4.0
Cc1cc(C)cc(NC(=O)c2cc(S(=O)(=O)N3CCCC3)cn2C)c1	-0.7	-4.7	2.9	1.6	52.6*	-1.2
N#Cc1cc2c([nH]c1=S)CCCC2	-0.1	-9.6	-11.6	-1.0	-3.4	3.2
O=C(O)c1cccc(Cn2c(Cl)c(/C=N/NC(=O)c3ccccc3O)sc2=O)c1	1.4	3.2	-25.1	-6.8	-0.4	15.2*
Cc1cc(C)n(-c2ccc(Cl)c(C(=O)O)c2)n1	0.0	5.4	0.9	3.1	3.8	1.3
COc1cc(CNc2ccc(S(N)(=O)=O)cc2)ccc1OCc1ccccc1F	/	-1.3	/	/	-0.7	/
COc1cc(/C=C(\CC(=O)O)c2nc3ccccc3s2)ccc1OCC(=O)Nc1ccccc1F	/	-1.9	/	/	-1.7	/
COc1ccc(S(=O)(=O)NNC(=O)c2sccc2-n2cccc2)cc1	1.4	-1.5	1.6	5.0	30.5*	1.8
N#Cc1c(-c2ccncc2)cc(-c2ccc(F)cc2)nc1N	-0.4	2.8	-13.0	7.5	-9.2	-0.6
COc1ccc(CC(=O)NCC(=O)N/N=C(/C)c2ccco2)cc1	-0.4	-16.8	-2.1	-0.4	0.1	2.6
COc1ccc(C(=O)CN2CCN(c3cc(C)nc4ccccc34)CC2)cc1	-0.4	1.8	-16.8	-3.5	3.6	5.7
Cn1ncc(N=Cc2c(O)ccc3ccccc23)c1C(=O)N1CCOCC1	0.6	1.0	-3.5	2.3	1.6	5.1
CC1(NC(=O)Cc2c(F)cccc2Cl)CCS(=O)(=O)C1 (stereo not drawn)	1.2	-4.8	/	/	-4.9	-0.4
CC(=O)NCCCCCCNC(C)=O	-0.3	-5.7	5.7	0.7	2.2	30.6*!
